Tests used:
[1] = molecular target: T1, 5-hydroxytryptamine receptor 6 (Homo sapiens, UniProt P50406); test: Displacement of [3H]lysergic acid diethylamide from human recombinant 5HT6 receptor
[2] = molecular target: T1, 5-hydroxytryptamine receptor 6; test: Antagonist activity at human recombinant 5HT6 receptor expressed in HEK293 cells assessed as inhibition of serotonin-induced cAMP production after 2 hrs; format: functional, cell-based
Method in brief: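 Tetracycline-induced (1 ug/mL, day before) T-Rex HEK cells expressing 5-HT6R, EDTA-harvested, in HBSS/5 mM HEPES pH 7.4/0.05% BSA with IBMX; ~4000 cells/well. Compound premixed with serotonin (final 10 nM, 0.32% DMSO), 2 h; cAMP by LANCE kit. Duplicates; 4-parameter IC50; Ki = IC50/(1+[Ag]/EC50), serotonin EC50 measured on same plates.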

T1 sequence (P50406 whole entry): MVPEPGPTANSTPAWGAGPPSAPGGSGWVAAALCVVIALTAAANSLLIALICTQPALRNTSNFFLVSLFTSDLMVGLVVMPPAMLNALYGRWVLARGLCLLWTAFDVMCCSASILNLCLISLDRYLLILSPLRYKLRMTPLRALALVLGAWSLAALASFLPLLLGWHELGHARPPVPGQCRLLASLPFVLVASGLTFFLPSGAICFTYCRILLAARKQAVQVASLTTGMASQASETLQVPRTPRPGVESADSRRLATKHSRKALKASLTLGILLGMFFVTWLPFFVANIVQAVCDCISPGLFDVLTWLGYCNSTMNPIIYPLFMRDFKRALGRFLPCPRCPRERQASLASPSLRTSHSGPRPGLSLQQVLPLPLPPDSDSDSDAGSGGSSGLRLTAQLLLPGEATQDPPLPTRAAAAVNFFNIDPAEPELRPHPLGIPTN

| Ki [1] [nM] | Ki [2] [nM] | Structure (SMILES) |
| --- | --- | --- |
| 2 |  | CSc1nn2c(C)cc(C)nc2c1S(=O)(=O)c1ccccc1 |
|  | 2960 | Cc1cc(C)n2nc([S+](C)[O-])c(S(=O)(=O)c3ccccc3)c2n1 (configuration not stated) |
|  | 764 | Cc1cc(C)n2nc(NCCCN(C)C)c(S(=O)(=O)c3ccccc3)c2n1 |
|  | 2200 | Cc1cc(C)n2nc(OCCN(C)C)c(S(=O)(=O)c3ccccc3)c2n1 |
|  | 1380 | Cc1cc(C)n2nc(N3CCNCC3)c(S(=O)(=O)c3ccccc3)c2n1 |
| 22.2 | 283 | Cc1cc(C)n2nc(OCCO)c(S(=O)(=O)c3ccccc3)c2n1 |
